Screens as filed in PubChem BioAssay.
CCR6 antag = blocks CCL20-driven beta-arrestin recruitment at human CCR6; P51684; CHO-K1 CCR6 PathHunter beta-arrestin, luminescence, CCL20-stimulated; inhibition, % at 20 µM; hit rate 0.49% among 340,000;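 active = compounds whose inhibition of the agonist-driven luminescence signal at 20 µM reaches about 50%, limit read from the data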;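 note: cells stimulated with CCL20 at 14 nM final; plate controls were DMSO with CCL20 for no effect and DMSO without agonist for full effect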
HTR2A ag = activates the mouse 5-HT2A serotonin receptor. CHO-K1 mHTR2A beta-arrestin complementation, luminescence; percent of 30 µM serotonin response. hit rate 0.66% among 360,000. activation, % at 7.6 µM;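 active = activation above a run cutoff, the mean activation of all tested compounds plus 3 SD, cut at about 14% in these data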;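 note: 0% = plate median of compound wells and 100% = 30 µM serotonin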
Target sequence (P35363 whole entry, looked up): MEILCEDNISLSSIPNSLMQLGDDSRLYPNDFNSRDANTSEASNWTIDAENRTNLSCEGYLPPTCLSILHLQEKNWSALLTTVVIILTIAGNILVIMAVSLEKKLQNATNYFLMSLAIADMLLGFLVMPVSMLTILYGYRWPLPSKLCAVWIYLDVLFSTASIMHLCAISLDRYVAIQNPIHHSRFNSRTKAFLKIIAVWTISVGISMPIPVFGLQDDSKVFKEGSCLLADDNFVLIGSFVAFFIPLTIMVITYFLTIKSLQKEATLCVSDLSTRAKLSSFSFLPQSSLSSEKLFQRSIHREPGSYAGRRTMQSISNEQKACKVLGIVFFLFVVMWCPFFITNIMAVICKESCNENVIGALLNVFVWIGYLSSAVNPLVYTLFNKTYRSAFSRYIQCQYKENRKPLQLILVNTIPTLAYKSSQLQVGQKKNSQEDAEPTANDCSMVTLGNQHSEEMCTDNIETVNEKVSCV
APJ antag = APJ receptor antagonism | CHO-K1 APJ beta-arrestin complementation, luminescence | AID 2521 | P35414 | inhibition, % at 20 µM | hit rate 0.32% among 330,000;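 active = inhibition above about 40% at 20 µM, limit read from the data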;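 note: cells challenged with 10 nM apelin-13 agonist together with compound; plate controls were apelin-13 plus DMSO wells for no effect and DMSO wells lacking apelin-13 for full effect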
CXCR6 block = CXCR6 (human) receptor inhibition. O00574. CHO-K1 PathHunter CXCR6 beta-arrestin, luminescence. inhibition, % at 20 µM. hit rate 0.36% among 360,000. AID 602244; in the data active = inhibition above about 34%, passing the limit was not always enough;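 note: antagonist mode with CXCL16 agonist at 10 nM final; 0% = 10 nM CXCL16 with DMSO and 100% = unstimulated wells without agonist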
EBI2 block = antagonists of human EBI2 receptor. EBI2 beta-arrestin recruitment, luminescence, 7a,25-OHC stimulated. AID 651636. inhibition, % at 5 µM. P32249. hit rate 0.81% among 360,000; in the data active = inhibition above about 38%;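 note: enzyme fragment complementation signal reports receptor beta-arrestin coupling in cells; 0% = agonist plus DMSO wells and 100% = wells without agonist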
APJ ag = activates the human apelin receptor APJ. activation, % at 20 µM. P35414. CHO-K1 APJ PathHunter beta-arrestin, luminescence; 0% DMSO wells, 100% apelin. AID 2520. hit rate 0.11% among 330,000;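 active = activation more than six SD over the plate average, tested at 20 µM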;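 note: 0% = DMSO alone and 100% = apelin-13 at 10 nM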
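Incubation: overnight seeding, 90 min compound at 25 °C, 1 h detection; test system: PathHunter CHO-K1 APJ (AGTRL-1) beta-arrestin reporter cells; amount: 1000 cells/well; doses: one dose, 20 µM compound, 1% DMSO; measured by: beta-gal luminescence; measure: agonist-driven arrestin binding to APJ; benchmarks: negative DMSO alone, positive Apelin-13 at 10 nM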
MOR ag counter = OPRM1 agonism in mouse HTR2A counterscreen; U2OS OPRM1 beta-arrestin PathHunter, luminescence; DMSO 0%, DAMGO 9.3 µM 100%; AID 624380; hit rate 5.3% among 2,300; shares compounds with HTR2A ag; activation, % at 9.3 µM;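 active = mean activation above the mean of DMSO-only wells plus 3 SD, cut at about 0.5% in these data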
HTR2A ag conf = confirmation of mouse HTR2A serotonin receptor agonists; shares compounds with HTR2A ag; CHO-K1 PathHunter beta-arrestin recruitment, luminescence; DMSO 0%, 30 µM serotonin 100%; activation, % at 7.6 µM; hit rate 19% among 2,300;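 active = mean activation across triplicates above the hit threshold derived in the original primary screen, cut at about 15% in these data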
The depositor's hits bear a star; x = no result shown. Shown are actives, neighbours in structure and some others; about 2.1% of the full set was active somewhere.

SMILES	CCR6 antag	HTR2A ag	APJ antag	CXCR6 block	EBI2 block	APJ ag	MOR ag counter	HTR2A ag conf
CCCCN1C(=O)C(CC(=O)NCc2cccc3ccccc23)CC(C(=O)N2CCOCC2)=C1C (stereo not drawn)	x	15*	x	6	-6	x	0	4
COc1ccc([C@H]2CC(=O)C=C(c3ccc(SC)cc3)C2)cc1OC	20	5	-13	10	28	-3	x	x
CCCC(=O)N1CCCC1(C)C(=O)NCCc1ccccn1 (stereo not drawn)	x	22*	x	-2	-1	x	0	3
Cc1cc(NCCCO)n2nc(-c3cccs3)cc2n1	-4	-4	-6	7	9	-4	x	x
CCOC(=O)c1ccc(NC(=O)c2sc3nc(N4CCOCC4)c4c(c3c2N)CCCC4)cc1	3	18*	2	-1	11	-2	0	-3
CCCCn1nnnc1C(C1CC1)N1CCN(C/C=C/c2ccccc2)CC1 (stereo not drawn)	x	-1	x	2	14	x	x	x
COc1ccc(CCNC(=O)C(=O)NCC2CCCN2S(=O)(=O)c2ccccc2)cc1 (stereo not drawn)	2	16*	-36	-1	-17	3	0	0
CCOC(=O)C1CCN(c2nc(C)cc(C)c2C#N)CC1	6	16*	-2	2	3	-6	0	-3
CN(CC(=O)Nc1cccnc1)S(=O)(=O)c1ccc(Br)cc1	-4	17*	4	0	-3	0	-1	-4
CC(CCC(=O)NN)C1CCC2C3CCC4CC(O)CCC4(C)C3CCC12C (stereo not drawn)	6	-3	x	0	14	x	x	x
CCOC(=O)c1cnc(Nc2nc3ccccc3o2)nc1CSc1ncccn1	5	x	38	x	x	-6	x	x
C=CC[C@@H](CC(=O)N(CCO)Cc1ccccc1)C(=O)N[C@H](COC(=O)[C@@H](CC=C)Cc1ccc(F)cc1)Cc1ccccc1	34	0	23	26	24	-5	x	x
Cc1cccc(OCCCC(=O)N2CCCCCC2)c1C	14	-3	8	2	14	-1	x	x
CC(C)(C)c1ccc(C(=O)N2CCN(c3nc4ccccc4o3)CC2)cc1	9	17*	6	-6	-4	-2	0	-1
O=C(C1CCN(CCCc2ccccc2)CC1)N1CCCCC1	-3	20*	18	-3	-6	-2	-1	45*
O=C1NC[C@H](Cc2ccccc2)N(C[C@H]2CCCN2C[C@H](Cc2ccc(O)cc2)N2C[C@H](Cc3ccc(O)cc3)N(CC3CCCCCC3)C(=O)C2=O)C1=O	14	26*	x	11	5	x	-1	73*
Cc1ccc(/C=N/NC(=O)c2nnn(-c3nonc3N)c2CSc2ccc(Cl)cc2)o1	23	-2	-5	6	-6	-2	x	x
O=C(COc1ccccc1)N1CCN(c2ncccn2)CC1	3	-1	-5	-6	24	-3	x	x
COc1ccc(Cl)cc1/C=C/c1ccc2cccc(O)c2n1	38	-3	39	19	-6	-7	x	x
CCOC(=O)CCCCCC(=O)Nc1ccc2c(c1)C(=O)N([C@H](C)CO)C[C@H](C)[C@@H](CN(C)S(C)(=O)=O)OCCCC[C@@H](C)O2	x	-3	x	0	-6	x	x	x
Clc1ccc(Sc2cc(N3CCOCC3)nc(-c3ccccc3)n2)cc1	-30	7	6	-6	-6	-1	x	x
COc1cccc(-n2cc(CNCc3cn(C)nc3-c3ccccc3F)cn2)c1	-1	30*	-5	-3	4	-3	0	97*
O=C(Cn1cnc2ccccc2c1=O)N1CCN(Cc2ccc3c(c2)OCO3)CC1	-3	15*	-8	5	2	-2	-1	47*
Cc1ccc(-c2nc3cc(N)ccc3o2)cc1	-5	-2	-1	-10	-11	-4	x	x
CCOC(=O)[C@H](CCc1ccccc1)N[C@@H](C)C(=O)N1[C@H](C(=O)O)C[C@@H]2CCC[C@@H]21	12	44*	4	-3	-11	-3	-1	-1
Cc1ccc(S(=O)(=O)N2CCCCC2)cc1C(=O)NCCN1CCOCC1	-13	9	-31	5	-2	0	x	x
